Here are results for two molecules from ChEMBL document CHEMBL4680220, “Synthesis and biological evaluation of acridine-based histone deacetylase inhibitors as multitarget agents against Alzheimer's disease” (Eur J Med Chem, 2020).

One data set addresses Histone deacetylase 4 (Homo sapiens, UniProt P56524). The experiment in a line: Inhibition of recombinant human N-terminal GST-tagged/C-terminal His-tagged HDAC4 (627 to 1084 residues) expressed in baculovirus expression system using Boc-Lys(TFA)-AMC as substrate preincubated for 5 mins followed by substrate addition and measured after 30 mins by fluorescence assay.
Data set [1] in a line: Elimination rate constant in human liver microsomes at 1 uM preincubated for 3 mins followed by NADPH addition and measured up to 60 mins by LC-MS/MS analysis. The data set is classed as ADME, Microsome. The following applies: time <=63 min. Put shortly:
(§1)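 Mixed-gender human liver microsomes with test article at 1 µM final. Testosterone (5 µM) run separately as control. Mixture without cofactor equilibrated 3 min at 37 °C in a shaking water bath, then started with cofactor. Aliquots taken at 0, 10, 20, 30 and 60 min. CLint = k/P, where k is the elimination rate constant and P is the incubation protein concentration.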

The nature of data set [2]: Intrinsic clearance in human liver microsomes at 1 uM preincubated for 3 mins followed by NADPH addition and measured up to 60 mins by LC-MS/MS analysis. The following applies: 1 h, time <=63 min. In kind it is ADME, Microsome. Put shortly:
as §1
On the technique in general: Microsomes from liver hold many membrane-bound enzymes, among them those of drug oxidation.

In a further data set the target is Histone deacetylase 1 (Homo sapiens, UniProt Q13547). The experiment in a line: Inhibition of recombinant human C-terminal FLAG/His-tagged HDAC1 (1 to 482 residues) expressed in Sf9 insect cells using fluor de lys SIRT1 as substrate preincubated for 5 mins followed by substrate addition and measured after 30 mins by fluorescence assay.
Histone deacetylase 1, sequence (Q13547 whole entry, the tested form may be a part): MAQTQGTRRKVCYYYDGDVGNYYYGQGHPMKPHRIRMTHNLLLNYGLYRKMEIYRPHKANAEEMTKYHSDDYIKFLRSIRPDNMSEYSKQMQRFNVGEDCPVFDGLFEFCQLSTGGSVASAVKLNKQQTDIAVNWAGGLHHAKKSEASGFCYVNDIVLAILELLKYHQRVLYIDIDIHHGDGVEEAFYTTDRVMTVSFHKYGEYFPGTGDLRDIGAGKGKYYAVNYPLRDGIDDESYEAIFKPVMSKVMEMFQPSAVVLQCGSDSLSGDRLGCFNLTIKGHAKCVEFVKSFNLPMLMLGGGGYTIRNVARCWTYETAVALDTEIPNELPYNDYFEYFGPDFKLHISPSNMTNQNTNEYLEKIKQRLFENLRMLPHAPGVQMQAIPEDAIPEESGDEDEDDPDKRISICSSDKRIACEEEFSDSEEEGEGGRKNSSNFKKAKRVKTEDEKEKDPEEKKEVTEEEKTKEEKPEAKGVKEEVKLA
Data set [3] addresses Amyloid-beta precursor protein (Homo sapiens, UniProt P05067). The experiment in a line: Disaggregation of self-induced amyloid beta (1 to 42) (unknown origin) preformed fibrils at 10 uM measured after 24 hrs by thioflavin-T fluorescence assay relative to control. An outline of the steps:
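Aβ1-42 (10 µM) with 10 µM ThT and 1 mM EDTA in 50 mM phosphate buffer (150 mM NaCl, pH 7.4) pre-aggregated 24 h at 37 °C, 700 rpm; fluorescence read (ex 440/em 486 nm). Compound then added and incubated a further 24 h at 37 °C before re-reading. Disaggregation = (first − second reading)/first reading. Triplicate.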

The target in another data set is Histone deacetylase 9 (Homo sapiens, UniProt Q9UKV0). As to the kind of experiment: Inhibition of recombinant human C-terminal His-tagged HDAC9 (604 to 1066 residues) expressed in baculovirus infected Sf9 cells using fluorogenic HDAC 2A substrate preincubated for 5 mins followed by substrate addition and measured after 30 mins by fluorescence assay.
Histone deacetylase 9, sequence (Q9UKV0 whole entry, the tested form may be a part): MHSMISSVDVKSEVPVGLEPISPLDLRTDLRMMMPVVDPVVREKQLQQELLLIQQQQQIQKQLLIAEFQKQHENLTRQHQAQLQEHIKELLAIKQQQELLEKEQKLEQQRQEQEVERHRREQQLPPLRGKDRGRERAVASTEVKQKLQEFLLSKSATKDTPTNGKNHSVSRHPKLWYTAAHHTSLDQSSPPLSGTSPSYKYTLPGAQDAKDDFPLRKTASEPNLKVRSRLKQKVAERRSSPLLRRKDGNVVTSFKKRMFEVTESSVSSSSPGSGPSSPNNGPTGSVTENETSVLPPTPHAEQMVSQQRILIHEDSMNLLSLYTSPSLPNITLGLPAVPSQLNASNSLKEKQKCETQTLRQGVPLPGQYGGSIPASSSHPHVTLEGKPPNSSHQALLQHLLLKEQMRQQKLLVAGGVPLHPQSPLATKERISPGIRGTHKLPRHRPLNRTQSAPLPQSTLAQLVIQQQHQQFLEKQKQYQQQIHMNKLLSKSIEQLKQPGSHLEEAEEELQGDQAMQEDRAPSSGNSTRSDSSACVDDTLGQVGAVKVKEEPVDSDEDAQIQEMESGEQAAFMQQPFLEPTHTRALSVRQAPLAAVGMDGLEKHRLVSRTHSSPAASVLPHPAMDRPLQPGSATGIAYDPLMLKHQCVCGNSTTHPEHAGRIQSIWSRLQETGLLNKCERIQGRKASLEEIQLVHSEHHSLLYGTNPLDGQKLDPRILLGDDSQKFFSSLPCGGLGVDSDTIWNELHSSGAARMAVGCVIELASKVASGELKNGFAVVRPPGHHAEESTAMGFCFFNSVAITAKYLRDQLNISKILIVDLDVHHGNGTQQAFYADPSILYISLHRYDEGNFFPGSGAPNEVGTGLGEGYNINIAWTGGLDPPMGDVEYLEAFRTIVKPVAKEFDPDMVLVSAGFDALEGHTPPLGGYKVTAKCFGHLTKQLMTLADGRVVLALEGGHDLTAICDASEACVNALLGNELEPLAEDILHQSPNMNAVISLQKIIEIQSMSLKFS
For another data set, the target named is Acetylcholinesterase (Homo sapiens, UniProt P22303). As to the kind of experiment: Inhibition of recombinant human C-terminal 6His-tagged AChE (Glu32 to Leu614 residues) expressed in CHO cells using acetylthiocholine iodide as substrate preincubated for 5 mins measured after 15 mins by DTNB reagent based assay. Put shortly: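 Enzyme, compounds, acetylthiocholine iodide and DTNB diluted in 100 mM phosphate buffer pH 7.4. AChE was preincubated with the compound at varying concentrations for 5 min at 37 °C. The reaction was started with 1 mM ATCI solution and run 15 min at 37 °C. 2 mM DTNB solution was then added for 5 min. Absorbance read at 412 nm. IC50 set 0.1% DMSO wells as 100% and no-enzyme wells as 0%. Run in triplicate.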
Acetylcholinesterase, sequence (P22303 whole entry): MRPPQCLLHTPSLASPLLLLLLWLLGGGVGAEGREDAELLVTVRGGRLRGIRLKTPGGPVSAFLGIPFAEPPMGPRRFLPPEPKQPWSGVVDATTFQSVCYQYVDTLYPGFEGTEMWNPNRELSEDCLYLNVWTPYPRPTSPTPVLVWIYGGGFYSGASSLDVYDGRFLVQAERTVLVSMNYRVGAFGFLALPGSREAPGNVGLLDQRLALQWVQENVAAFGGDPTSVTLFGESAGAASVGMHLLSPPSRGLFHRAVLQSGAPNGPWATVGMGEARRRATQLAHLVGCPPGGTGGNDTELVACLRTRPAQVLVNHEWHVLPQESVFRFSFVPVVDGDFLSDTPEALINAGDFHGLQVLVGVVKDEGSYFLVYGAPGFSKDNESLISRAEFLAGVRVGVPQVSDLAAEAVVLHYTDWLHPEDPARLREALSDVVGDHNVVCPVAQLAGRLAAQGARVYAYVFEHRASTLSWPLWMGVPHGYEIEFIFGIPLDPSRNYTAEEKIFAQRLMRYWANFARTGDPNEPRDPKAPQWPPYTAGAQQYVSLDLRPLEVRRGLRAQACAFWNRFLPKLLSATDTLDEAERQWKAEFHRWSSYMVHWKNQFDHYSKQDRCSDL

For data set [4], the target named is T1, Protein deacetylase HDAC6 (Homo sapiens, UniProt Q9UBN7).
T1 sequence (Q9UBN7 whole entry): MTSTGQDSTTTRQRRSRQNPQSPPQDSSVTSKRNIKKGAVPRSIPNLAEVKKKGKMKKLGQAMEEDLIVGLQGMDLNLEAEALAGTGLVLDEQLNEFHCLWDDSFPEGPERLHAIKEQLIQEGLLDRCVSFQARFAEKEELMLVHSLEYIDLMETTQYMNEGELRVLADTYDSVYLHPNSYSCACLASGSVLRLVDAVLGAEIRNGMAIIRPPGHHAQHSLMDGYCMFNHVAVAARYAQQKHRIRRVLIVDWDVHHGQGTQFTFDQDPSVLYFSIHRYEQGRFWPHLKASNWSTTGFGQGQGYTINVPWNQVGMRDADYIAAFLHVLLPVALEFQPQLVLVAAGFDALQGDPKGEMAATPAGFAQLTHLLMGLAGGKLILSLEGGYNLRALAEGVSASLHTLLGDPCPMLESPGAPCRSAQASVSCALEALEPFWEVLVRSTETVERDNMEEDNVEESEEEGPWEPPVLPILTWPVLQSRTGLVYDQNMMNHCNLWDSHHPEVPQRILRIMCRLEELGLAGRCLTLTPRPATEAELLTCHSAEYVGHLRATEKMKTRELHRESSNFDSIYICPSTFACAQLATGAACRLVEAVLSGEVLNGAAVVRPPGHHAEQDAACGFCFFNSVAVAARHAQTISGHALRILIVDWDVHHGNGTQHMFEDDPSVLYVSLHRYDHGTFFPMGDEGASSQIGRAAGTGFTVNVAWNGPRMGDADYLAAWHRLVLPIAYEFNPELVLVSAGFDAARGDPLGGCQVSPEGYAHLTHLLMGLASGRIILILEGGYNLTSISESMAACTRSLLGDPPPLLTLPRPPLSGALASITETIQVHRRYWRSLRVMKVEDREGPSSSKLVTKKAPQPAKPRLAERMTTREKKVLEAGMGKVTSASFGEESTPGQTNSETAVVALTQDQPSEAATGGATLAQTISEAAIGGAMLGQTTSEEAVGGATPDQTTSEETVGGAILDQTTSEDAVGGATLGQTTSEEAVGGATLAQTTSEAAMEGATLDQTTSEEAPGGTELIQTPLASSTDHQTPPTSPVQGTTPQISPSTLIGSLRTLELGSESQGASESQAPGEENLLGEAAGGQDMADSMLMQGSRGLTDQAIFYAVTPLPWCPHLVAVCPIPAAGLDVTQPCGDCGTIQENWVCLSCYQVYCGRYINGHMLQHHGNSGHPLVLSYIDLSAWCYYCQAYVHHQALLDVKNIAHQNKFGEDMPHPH
As to the kind of experiment: Inhibition of recombinant human full-length N-terminal GST-tagged HDAC6 expressed in baculovirus infected Sf9 insect cells using Boc-Lys(Ac)-AMC as substrate preincubated for 5 mins followed by substrate addition and measured after 30 mins by fluorescence assay.

Data set [5] has as its target Histone deacetylase 3/Nuclear receptor corepressor 2 (HDAC3/NCoR2) (Homo sapiens, UniProt O15379). As to the kind of experiment: Inhibition of human recombinant C-terminal His-tagged HDAC3 (1 to 428 residues)/N-terminal GST-tagged NCOR2 (395 to 489 residus) expressed in baculovirus infected Sf9 insect cells using fluor de lys SIRT1 as substrate preincubated for 5 mins followed by substrate addition and measured after 30 mins by fluorescence assay.

Another data set has as its system MDR1. The experiment in a line: Apparent permeability of compound in MDCK-MDR1 cells at 5 uM measured after 2 hrs by LC-MS/MS analysis. In kind it is ADME, cell-based, Canis lupus familiaris. Conditions: dog. Put shortly: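 MDR1-MDCK monolayers grown to confluence on collagen-coated microporous membranes. Test article dosed at 5 µM apical (A-to-B) or basolateral (B-to-A) in HBSS with 10 mM HEPES, 15 mM glucose, pH 7.4; receiver buffer has 1% BSA. 37 °C, 5% CO2; donor and receiver sampled at 120 min, quantified by LC-MS/MS (ESI). Duplicate determinations; lucifer yellow flux checks monolayer integrity. Efflux ratio = Papp(B-A)/Papp(A-B).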

Amyloid-beta precursor protein, sequence (P05067 whole entry): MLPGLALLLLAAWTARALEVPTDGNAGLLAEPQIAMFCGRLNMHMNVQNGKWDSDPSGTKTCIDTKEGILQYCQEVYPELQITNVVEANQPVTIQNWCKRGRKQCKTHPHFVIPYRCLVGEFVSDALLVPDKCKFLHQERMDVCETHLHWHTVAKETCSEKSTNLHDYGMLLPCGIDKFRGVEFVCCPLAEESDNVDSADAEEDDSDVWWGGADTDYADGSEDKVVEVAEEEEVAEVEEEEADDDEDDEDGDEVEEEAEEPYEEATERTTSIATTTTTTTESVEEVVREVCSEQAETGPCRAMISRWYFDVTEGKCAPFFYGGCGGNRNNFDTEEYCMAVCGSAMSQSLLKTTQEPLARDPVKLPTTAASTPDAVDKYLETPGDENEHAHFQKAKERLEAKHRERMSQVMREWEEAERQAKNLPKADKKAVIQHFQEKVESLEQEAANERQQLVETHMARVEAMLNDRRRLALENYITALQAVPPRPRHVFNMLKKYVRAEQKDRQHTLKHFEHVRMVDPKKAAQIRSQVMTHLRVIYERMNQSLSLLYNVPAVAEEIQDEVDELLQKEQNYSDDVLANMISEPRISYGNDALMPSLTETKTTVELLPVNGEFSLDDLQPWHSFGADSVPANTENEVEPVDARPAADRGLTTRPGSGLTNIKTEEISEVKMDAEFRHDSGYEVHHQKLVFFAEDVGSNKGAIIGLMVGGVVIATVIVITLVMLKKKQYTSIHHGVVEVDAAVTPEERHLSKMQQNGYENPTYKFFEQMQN
Histone deacetylase 4, sequence (P56524 whole entry, the tested form may be a part): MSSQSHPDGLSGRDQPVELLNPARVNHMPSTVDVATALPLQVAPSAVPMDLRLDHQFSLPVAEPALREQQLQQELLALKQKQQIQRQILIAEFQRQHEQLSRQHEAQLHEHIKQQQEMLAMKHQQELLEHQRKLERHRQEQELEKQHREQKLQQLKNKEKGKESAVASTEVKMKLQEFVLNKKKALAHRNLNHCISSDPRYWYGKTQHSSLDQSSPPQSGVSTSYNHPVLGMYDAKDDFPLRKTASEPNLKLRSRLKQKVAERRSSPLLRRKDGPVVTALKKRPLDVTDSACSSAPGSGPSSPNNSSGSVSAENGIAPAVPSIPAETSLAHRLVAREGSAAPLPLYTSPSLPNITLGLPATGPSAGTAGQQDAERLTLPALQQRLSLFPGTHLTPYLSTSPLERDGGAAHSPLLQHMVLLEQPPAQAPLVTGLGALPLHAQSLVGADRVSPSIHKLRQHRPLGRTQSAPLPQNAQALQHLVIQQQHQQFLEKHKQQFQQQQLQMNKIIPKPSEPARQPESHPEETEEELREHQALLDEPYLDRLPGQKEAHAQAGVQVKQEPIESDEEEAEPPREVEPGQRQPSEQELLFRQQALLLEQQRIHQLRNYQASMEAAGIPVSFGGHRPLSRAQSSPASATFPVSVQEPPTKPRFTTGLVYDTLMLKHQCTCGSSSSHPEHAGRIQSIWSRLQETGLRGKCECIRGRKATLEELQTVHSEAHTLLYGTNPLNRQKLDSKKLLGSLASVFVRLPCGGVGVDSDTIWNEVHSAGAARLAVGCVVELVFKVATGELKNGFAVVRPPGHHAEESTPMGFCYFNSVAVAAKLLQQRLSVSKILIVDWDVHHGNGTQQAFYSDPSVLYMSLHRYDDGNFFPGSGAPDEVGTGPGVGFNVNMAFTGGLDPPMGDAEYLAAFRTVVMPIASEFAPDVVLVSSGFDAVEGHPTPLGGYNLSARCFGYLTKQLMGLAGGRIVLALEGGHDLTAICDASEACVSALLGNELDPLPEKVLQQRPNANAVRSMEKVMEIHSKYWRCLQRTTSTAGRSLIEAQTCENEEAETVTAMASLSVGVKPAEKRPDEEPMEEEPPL

Take `O=C(NO)c1ccc(Nc2c3ccccc3nc3ccc(Br)cc23)cc1`: the IC50 amounted to 7850 nM on Histone deacetylase 4; 90 nM at Histone deacetylase 1; 5510 nM at Histone deacetylase 9; 880 nM at Acetylcholinesterase; 26 nM in data set [4]; 330 nM in data set [5]. Besides, the k el at 1 h, 1 µM in [1] is 0.000305 s⁻¹. Besides, the CLint in [2] is 36.6 µL/min/mg. The same molecule yielded an inhibition in data set [3] of 70%. Moreover, the apparent permeability (Papp) at 2 h, 5 µM in the data set with MDR1 worked out at 4.57 ×10⁻⁶ cm/s.
As to `O=C(NO)c1ccc(Nc2c3ccccc3nc3ccccc23)cc1`, the IC50 stood at 2240 nM at Histone deacetylase 4; 340 nM at Histone deacetylase 1; 570 nM at Histone deacetylase 9; 720 nM at Acetylcholinesterase; 25 nM in data set [4]; 1220 nM in data set [5]. For the same molecule, the k el at 1 h, 1 µM in [1] was 0.00034 s⁻¹. In addition, the CLint in data set [2] is 40.7 µL/min/mg. This molecule also yielded an inhibition in [3] of 41%. In addition, the Papp at 2 h, 5 µM in the data set on MDR1 stood at 2.72 ×10⁻⁶ cm/s.

A word on the IC50: it is the concentration that gives 50% inhibition. By inhibition is commonly meant the drop in the measured response relative to a control, in per cent. In general, Papp refers to the rate of passage across a membrane or cell layer, normalised by area and donor concentration.
